PGC1a Ac signal = raises PGC1a acetylation signal in U2OS cells; U2OS PGC1a acetylation AlphaScreen, overnight; activation, % at 15.6 µM; actives 0.21% (n = 350,000); AID 651723;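 active = every replicate reaching activation of at least 50%, whatever the mean replicate activation; inconclusive = replicates that disagree or another doubt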;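 note: hits raise the AlphaScreen acetylation signal above neutral controls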
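System: flag-PGC1a/GCN5 U2OS cells / Input: 7000 cells/well / Compound: single test concentration per compound / Incubation: overnight compound treatment, 37 °C / Technique: AlphaScreen on lysates with anti-acetyl-lysine antibody, acceptor and donor beads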
Hep G6PC suppr = PGC-1a acetylation activator altering hepatocyte G6PC expression. shares compounds with PGC1a Ac signal. primary mouse hepatocytes, G6PC mRNA qPCR, forskolin. G6PC suppression (normalized activity, % of positive control; higher = more suppression), % at 26 µM. 240 tested, under 10 active. AID 743463;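 active = dose curves showing G6PC suppression whose half-maximal dose is at most twice the top valid dose; inconclusive = flat curves with moderate negative activity, or unreliable fits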;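 note: G6PC expression relative to GAPDH housekeeping gene as delta delta Ct; 0% = median of neutral control wells and 100% = median of positive control wells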
PCK1 hep suppr = hepatocyte PCK1 expression change via PGC-1a acetylation activation | shares compounds with PGC1a Ac signal | primary mouse hepatocytes, PCK1 mRNA qPCR, forskolin-stimulated | PCK1 expression decrease, unspecified at 26 µM | 230 tested, under 10 active;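 active = compounds lowering PCK1 expression whose fitted half-maximal concentration is at most twice the top tested dose; inconclusive = flat fit with moderate opposite-direction effect, or poor fit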;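 note: values are delta delta Ct of PCK1 relative to GAPDH; higher delta delta Ct means lower PCK1 expression so positive values indicate hits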
Hep PGC-1a down = PGC-1a acetylation activators affecting PGC-1a expression in hepatocytes. max activity (PGC-1a expression decrease), %. AID 743467. primary mouse hepatocytes, PGC-1a mRNA qPCR, forskolin; top dose 26 µM. shares compounds with PGC1a Ac signal. 240 tested, under 10 active;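 active = compound lowering PGC-1a expression with fitted half-maximal concentration at most twice its top tested dose; inconclusive = flat curve with moderate opposite-direction effect, or poor fit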;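 note: 0% = neutral control wells median and 100% = positive control wells median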
* marks the source's active call; other numbers are inactive results; [ ] = another dose, or the depositor's remark. Not all results are given here.

Results for COc1ccc2c(c1)C(C)=CC(C)(C)N2S(=O)(=O)c1ccc(Br)cc1 ?
PGC1a Ac signal: 83*; PCK1 hep suppr: 149; Hep PGC-1a down: 43

How did O=C(CC1CC1)N[C@H]1CC[C@@H](CCNS(=O)(=O)c2ccc(Cl)cc2)O[C@@H]1CO do in these assays?
PGC1a Ac signal: -67

What do the screens show for `CCOC(=O)C1=CC[C@@H](c2ccc(F)cc2)N(S(=O)(=O)c2ccc(C)cc2)[C@H]1c1ccccc1`?
PGC1a Ac signal: 90*; PCK1 hep suppr: 34; Hep PGC-1a down: 93

What do the screens show for `COc1ccc(-c2cnc3c(c2)C(=O)N([C@H](C)CO)C[C@@H](C)[C@H](CN(C)C(=O)C2CCC2)O3)cc1`?
PGC1a Ac signal: -56

How did Cc1c(C(=O)OCC(=O)c2c(N)n(CC(C)C)c(=O)n(C)c2=O)oc2ccccc12 do in these assays?
PGC1a Ac signal: 64*; Hep G6PC suppr: 66; PCK1 hep suppr: 81; Hep PGC-1a down: 9

How did COC1(C)CN(Cc2ccccc2Br)[C@H](/C=C/c2ccccc2)[C@H](Cc2ccccc2)O1 (some centres undefined) do in these assays?
PGC1a Ac signal: -51

How did O=C1NC2(CCC3(CC2)OCCO3)NN1c1ccccc1 do in these assays?
PGC1a Ac signal: -51

Results for O=C(C[C@@H]1C[C@@H]2c3cc(NC(=O)C4CCC4)ccc3O[C@@H]2[C@@H](CO)O1)NCc1ccc(-c2ccccc2)cc1 ?
PGC1a Ac signal: -80

How did COc1ccc(-c2cnc3c(c2)C(=O)N([C@H](C)CO)C[C@H](C)[C@@H](CN(C)C(=O)C2CCC2)O3)cc1 do in these assays?
PGC1a Ac signal: -44

What do the screens show for `O=C(CCl)N=c1sccn1Cc1ccccc1Cl`?
PGC1a Ac signal: -52

What do the screens show for `COc1ccc(-n2c(SCC#N)nnc2-c2cccnc2)cc1`?
PGC1a Ac signal: -43

Results for CC(C)c1ccc(NC(=O)CSc2nc3ccsc3c(=O)n2Cc2ccc(C(=O)O)cc2)cc1 ?
PGC1a Ac signal: -59

How did O=C(OCc1nc(-c2ccccc2)oc1COC(=O)c1ccco1)c1ccco1 do in these assays?
PGC1a Ac signal: -44

Bioassay records as filed in PubChem.
